Drawing on ChEMBL document CHEMBL1240328, “Selective compounds define Hsp90 as a major inhibitor of apoptosis in small-cell lung cancer” (Nat Chem Biol, 2007), this text covers Activity and inhibition for two compounds.

Assay [1] addresses Heat shock protein HSP 90-beta (Homo sapiens) (UniProt P08238). In words: Binding affinity to HSP90 in human SKBR3 cells after 24 hrs by fluorescence polarization assay. Particulars: SK-BR-3. A general note: Polarisation of emitted light reports the rotation of a fluorescent probe.
The target is the same in assay [2]. As to the kind of experiment: Inhibition of HSP90-mediated proliferation of human SKBR3cells after 72 hrs by sulforhodamine B assay. On the technique in general: Sulforhodamine B stains cellular protein and so reports cell mass.
Assay [3] shares this target. In words: Inhibition of HSP90-mediated antiapoptotic activity in human SKBR3 cells assessed as induction of caspase-3 cleavage at 200 uM after 24 hrs by Western blot analysis. The assay is classed as cell-based. Particulars: SK-BR-3. An outline of the steps:
(§1)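 SKBr3 breast cancer cells at 60–70% confluence treated 24 h with compound or DMSO vehicle. Lysates in 50 mM Tris pH 7.4, 150 mM NaCl, 1% NP-40, quantified by BCA. 20–100 µg resolved by SDS-PAGE, blotted to nitrocellulose and probed for cleaved caspase-3, caspase-9 and PARP, using 1:5,000 peroxidase secondary. β-actin or PI(3)K p85 served as loading control.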

Assay [4] shares this target. In words: Inhibition of HSP90-mediated antiapoptotic activity in human SKBR3 cells assessed as induction of caspase-9 cleavage at 200 uM after 24 hrs by Western blot analysis. The class given is cell-based. Particulars: SK-BR-3. An outline of the steps: as §1
A general note: In western blotting, separated proteins are transferred to a membrane and probed.

Assay [5] shares this target. In words: Inhibition of HSP90-mediated antiapoptotic activity in human SKBR3 cells assessed as induction of PARP cleavage at 200 uM after 24 hrs by Western blot analysis. The class given is cell-based. The settings on record: SK-BR-3. The method in brief: as §1
Assay [6] shares this target. In words: Inhibition of HSP90-mediated antiapoptotic activity in human MCF7 cells assessed as induction of caspase-3 cleavage at 200 uM after 24 hrs by Western blot analysis. The assay is classed as cell-based.
For assay [7] the target is unchanged. As to the kind of experiment: Inhibition of HSP90-mediated antiapoptotic activity in human MCF7 cells assessed as induction of caspase-9 cleavage at 200 uM after 24 hrs by Western blot analysis. The assay is classed as cell-based.
Assay [8] shares this target. In words: Inhibition of HSP90-mediated antiapoptotic activity in human MCF7 cells assessed as induction of PARP cleavage at 200 uM after 24 hrs by Western blot analysis. The class given is cell-based.
Assay [9] concerns SK-BR-3. In words: Inhibition of HSP70-mediated antiapoptotic activity in human SKBR3 cells assessed as induction of cell growth arrest after 72 hrs by propidium iodide staining-based flow cytometry.
The test system of assay [10] is SK-BR-3. In words: Inhibition of HSP70-mediated antiapoptotic activity in human SKBR3 cells assessed as increase in caspase-3 activity after 24 hrs by Western blot analysis. The class given is cell-based.
Assay [11] relates to SK-BR-3. As to the kind of experiment: Inhibition of HSP70-mediated antiapoptotic activity in human SKBR3 cells assessed as induction of caspase-3 cleavage after 24 hrs by Western blot analysis. The assay is classed as cell-based. An outline of the steps:
(§2)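 SKBr3 cells were treated for 24 h. Lysates were probed by western blot for caspase-3 and PARP cleavage. Apaf-1 complexes were pulled down with Apaf-1 antibody (with control IgG) and immunoblotted.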

For assay [12], the system named is SK-BR-3. As to the kind of experiment: Inhibition of HSP70-mediated antiapoptotic activity in human SKBR3 cells assessed as induction of PARP cleavage after 24 hrs by Western blot analysis. The class given is cell-based. The method in brief: as §2
Assay [13] relates to NCI-H526. As to the kind of experiment: Inhibition of HSP70-mediated antiapoptotic activity in human NCI-H526 cells assessed as induction of caspase-3 cleavage after 24 hrs by Western blot analysis. The class given is cell-based. An outline of the steps:
(§3)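 NCI-H526 cells were treated for 24 h. PARP and caspase-3 cleavage were read by western blot of lysates in Tris/NaCl/NP-40 buffer. Apaf-1 complexes were immunoprecipitated with Apaf-1 antibody, using control IgG, then blotted.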

The test system of assay [14] is NCI-H526. In words: Inhibition of HSP70-mediated antiapoptotic activity in human NCI-H526 cells assessed as induction of PARP cleavage after 24 hrs by Western blot analysis. The assay is classed as cell-based. An outline of the steps:
as §3

Assay [15] has as its system NCI-H526. In words: Inhibition of HSP70-mediated antiapoptotic activity in human NCI-H526 cells assessed as release of Apaf-1 from chaperon complex after 24 hrs by Western blot analysis. The assay is classed as cell-based. The method in brief: as §3

Activity calls are given as the source filed them. No cut-off for these calls is given here.

Heat shock protein HSP 90-beta (Homo sapiens), sequence (P08238 whole entry): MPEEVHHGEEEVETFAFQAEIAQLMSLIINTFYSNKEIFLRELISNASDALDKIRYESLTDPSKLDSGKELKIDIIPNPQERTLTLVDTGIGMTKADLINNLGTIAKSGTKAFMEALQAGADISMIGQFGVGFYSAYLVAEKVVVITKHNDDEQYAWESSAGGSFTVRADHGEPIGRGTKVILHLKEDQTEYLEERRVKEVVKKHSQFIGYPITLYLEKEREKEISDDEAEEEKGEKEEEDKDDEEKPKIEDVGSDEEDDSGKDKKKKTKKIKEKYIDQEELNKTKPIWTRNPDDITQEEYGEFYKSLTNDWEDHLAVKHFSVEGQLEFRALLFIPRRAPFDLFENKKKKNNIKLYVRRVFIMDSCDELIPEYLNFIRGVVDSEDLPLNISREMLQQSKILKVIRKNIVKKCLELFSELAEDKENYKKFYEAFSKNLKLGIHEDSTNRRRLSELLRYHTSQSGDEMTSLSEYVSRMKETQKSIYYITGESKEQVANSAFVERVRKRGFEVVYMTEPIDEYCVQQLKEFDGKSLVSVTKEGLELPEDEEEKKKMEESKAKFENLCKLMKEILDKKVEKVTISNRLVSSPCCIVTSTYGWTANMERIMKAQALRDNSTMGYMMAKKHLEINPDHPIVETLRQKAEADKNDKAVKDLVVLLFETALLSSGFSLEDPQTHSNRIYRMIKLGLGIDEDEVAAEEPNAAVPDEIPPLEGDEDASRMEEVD

`CC(C)NCCCn1c(Cc2cc3c(cc2I)OCO3)nc2c(N)nc(F)nc21`: in [1], the result was Active. Also, the inhibition result in [2] is “Active”.

As for `O=c1c(O)c(-c2ccc(O)c(O)c2)oc2cc(O)cc(O)c12`, the outcome in assay [3], in assay [4], in assay [5], in assay [6], in [7] and in [8] was inactive. Also, the inhibition entry in the assay with SK-BR-3 [9], in the assay on SK-BR-3 [10], in the assay on SK-BR-3 [11] and in the assay with SK-BR-3 [12] was “Active” each time. The inhibition entry in the assay with NCI-H526 [13], in the assay with NCI-H526 [14] and in the assay with NCI-H526 [15] was “inactive” in each case.
